The target of series [1] is T1, C-C chemokine receptor type 4 (Homo sapiens, UniProt P51679).
T1 sequence (P51679 whole entry): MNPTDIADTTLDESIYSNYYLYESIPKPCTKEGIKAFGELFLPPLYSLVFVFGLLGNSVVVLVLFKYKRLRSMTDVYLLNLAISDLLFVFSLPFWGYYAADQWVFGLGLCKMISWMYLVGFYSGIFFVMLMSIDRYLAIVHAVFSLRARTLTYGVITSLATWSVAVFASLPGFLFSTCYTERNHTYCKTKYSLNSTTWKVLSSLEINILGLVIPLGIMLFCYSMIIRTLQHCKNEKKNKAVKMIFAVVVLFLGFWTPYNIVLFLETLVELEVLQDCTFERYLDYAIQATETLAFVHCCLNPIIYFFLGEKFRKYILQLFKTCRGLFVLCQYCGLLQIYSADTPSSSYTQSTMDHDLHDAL
The series is described as follows: Antagonist activity at human CCR4 expressed in rat chem-5 cells assessed as inhibition of CCL22-induced calcium flux measured at 2.5 secs time interval for 45 secs by calcium 6 dye-based FLIPR assay. The class given is functional, cell-based. A digest of the protocol: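 Primary calcium flux assay for CCR4 antagonism, run in the absence of serum.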
(In general: Calcium flux is commonly read through the fluorescence of an indicator in the cells.)

A short description of series [2]: Metabolic stability in rat hepatocytes assessed as parent compound remaining at 1 uM after 60 mins by LC-MS/MS analysis. It counts as ADME, cell-based, Hepatocyte. The following applies: read-out: Stability. An outline of the steps: (§1)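 Hepatocytes (human or rat). Compound incubated for 60 min; value is % parent remaining.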
Series [3] can be described thus: Metabolic stability in human hepatocytes assessed as parent compound remaining at 1 uM after 60 mins by LC-MS/MS analysis. The class given is ADME, cell-based, Hepatocyte. To be noted: read-out: Stability. An outline of the steps: as §1
Series [4] can be described thus: Clearance in rat at 0.5 mg/kg, iv. It counts as ADME, organism-based. To be noted: in vivo. An outline of the steps:
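Rat in vivo PK. Single IV dose of 0.5 mg/kg; clearance in mL/min/kg.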

The nature of series [5]: Oral bioavailability in rat at 2 mg/kg. The class given is ADME, organism-based. The following applies: in vivo. An outline of the steps: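 Rat in vivo PK. Oral dose of 2 mg/kg; %F derived.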
The target of a further series is Cytochrome P450 1A2 (Homo sapiens, UniProt P05177). The series is described as follows: Inhibition of CYP1A2 in human liver microsomes using phenacetin as substrate incubated for 20 mins in presence of NADPH by LC-MS/MS analysis. It counts as ADME. (Microsomes from liver hold many membrane-bound enzymes, among them those of drug oxidation.)
Sequence of Cytochrome P450 1A2 (P05177 whole entry): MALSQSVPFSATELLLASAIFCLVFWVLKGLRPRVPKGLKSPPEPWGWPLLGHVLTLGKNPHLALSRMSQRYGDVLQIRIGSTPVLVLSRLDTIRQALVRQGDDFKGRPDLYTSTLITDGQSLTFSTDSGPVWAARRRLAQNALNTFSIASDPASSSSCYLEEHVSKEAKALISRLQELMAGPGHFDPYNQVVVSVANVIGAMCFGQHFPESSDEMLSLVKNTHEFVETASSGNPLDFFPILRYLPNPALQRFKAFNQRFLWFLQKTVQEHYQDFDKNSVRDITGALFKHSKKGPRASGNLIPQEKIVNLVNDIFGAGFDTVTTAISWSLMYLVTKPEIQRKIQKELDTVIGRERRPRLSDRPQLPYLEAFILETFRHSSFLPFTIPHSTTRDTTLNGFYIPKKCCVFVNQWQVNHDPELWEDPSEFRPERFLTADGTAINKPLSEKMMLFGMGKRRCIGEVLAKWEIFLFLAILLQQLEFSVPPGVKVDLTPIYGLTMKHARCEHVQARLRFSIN
Another series concerns the target Cytochrome P450 2C9 (Homo sapiens, UniProt P11712). The series can be described thus: Inhibition of CYP2C9 in human liver microsomes using diclofenac sodium salt as substrate incubated for 20 mins in presence of NADPH by LC-MS/MS analysis. The class given is ADME.
A further series has as its target Cytochrome P450 2C19 (Homo sapiens, UniProt P33261). The series can be described thus: Inhibition of CYP2C19 in human liver microsomes using S-mephenytoin as substrate incubated for 20 mins in presence of NADPH by LC-MS/MS analysis. The class given is ADME.
Another series has as its target Cytochrome P450 2D6 (Homo sapiens, UniProt P10635). The series is described as follows: Inhibition of CYP2D6 in human liver microsomes using bufuralol hydrochloride salt as substrate incubated for 20 mins in presence of NADPH by LC-MS/MS analysis. The class given is ADME.
The target in another series is Cytochrome P450 3A4 (Homo sapiens, UniProt P08684). The series is described as follows: Inhibition of CYP3A4 in human liver microsomes using midazolam hydrochloride as substrate incubated for 20 mins in presence of NADPH by LC-MS/MS analysis. It counts as ADME.
Sequence of Cytochrome P450 3A4 (P08684 whole entry): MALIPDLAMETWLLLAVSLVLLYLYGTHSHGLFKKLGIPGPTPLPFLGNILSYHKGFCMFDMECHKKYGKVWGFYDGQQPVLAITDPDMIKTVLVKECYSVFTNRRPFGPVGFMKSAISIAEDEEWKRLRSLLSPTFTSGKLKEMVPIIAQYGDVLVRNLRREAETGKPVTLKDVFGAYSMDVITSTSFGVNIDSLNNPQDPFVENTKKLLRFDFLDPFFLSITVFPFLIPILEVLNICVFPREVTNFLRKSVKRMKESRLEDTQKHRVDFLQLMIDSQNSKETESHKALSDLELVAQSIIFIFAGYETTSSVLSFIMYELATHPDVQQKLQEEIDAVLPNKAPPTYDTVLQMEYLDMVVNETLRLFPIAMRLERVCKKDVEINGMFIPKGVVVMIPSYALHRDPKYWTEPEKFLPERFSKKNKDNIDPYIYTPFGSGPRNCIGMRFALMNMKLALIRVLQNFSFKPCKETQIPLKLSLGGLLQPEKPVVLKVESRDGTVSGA
For the next series, the target named is CYP3A4 (Homo sapiens, UniProt P08684). The series can be described thus: Ratio of IC50 for time-dependent inhibition of CYP3A4 in human liver microsomes using midazolam hydrochloride as substrate in presence of NADPH to IC50 for time-dependent inhibition of CYP3A4 in human liver microsomes using midazolam hydrochloride as substrate absence of NADPH. The following applies: probe midazolam hydrochloride, read-out: Ratio IC50.
Sequence of CYP3A4 (P08684 whole entry): as above

For another series, the system named is Cytochrome P450. The series is described as follows: Induction of CYP450 (unknown origin). It counts as ADME, protein assay. The following applies: human.

Results on 30 compounds are retold here after ChEMBL document CHEMBL4627411, “Novel Piperidinyl-Azetidines as Potent and Selective CCR4 Antagonists Elicit Antitumor Response as a Single Agent and in Combination with Checkpoint Inhibitors” (J Med Chem, 2020).

Structures are written as SMILES.

Broadly, the IC50 is the concentration at which inhibition is half-maximal. A word on the clearance: it is the rate of elimination divided by the concentration. Read a high clearance as a high capacity for elimination. The term bioavailability denotes the share of a dose that reaches the circulation, judged against a reference dose that is usually intravenous. The low end stands for poor availability, the high end for good availability.

Sequence of Cytochrome P450 2D6 (P10635 whole entry): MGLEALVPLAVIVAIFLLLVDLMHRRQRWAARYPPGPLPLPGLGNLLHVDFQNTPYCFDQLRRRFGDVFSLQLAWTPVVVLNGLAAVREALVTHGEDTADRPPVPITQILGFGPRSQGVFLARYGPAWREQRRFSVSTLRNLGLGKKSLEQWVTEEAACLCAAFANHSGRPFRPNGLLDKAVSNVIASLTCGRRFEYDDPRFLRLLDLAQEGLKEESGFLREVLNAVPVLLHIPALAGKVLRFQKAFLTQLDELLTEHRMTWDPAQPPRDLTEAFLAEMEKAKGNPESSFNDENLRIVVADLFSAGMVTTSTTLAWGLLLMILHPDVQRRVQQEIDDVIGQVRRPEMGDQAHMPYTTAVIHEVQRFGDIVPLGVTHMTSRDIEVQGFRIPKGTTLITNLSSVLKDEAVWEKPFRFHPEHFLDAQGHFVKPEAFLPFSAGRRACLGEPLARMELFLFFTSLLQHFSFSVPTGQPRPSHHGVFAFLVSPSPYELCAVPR
Sequence of Cytochrome P450 2C9 (P11712 whole entry): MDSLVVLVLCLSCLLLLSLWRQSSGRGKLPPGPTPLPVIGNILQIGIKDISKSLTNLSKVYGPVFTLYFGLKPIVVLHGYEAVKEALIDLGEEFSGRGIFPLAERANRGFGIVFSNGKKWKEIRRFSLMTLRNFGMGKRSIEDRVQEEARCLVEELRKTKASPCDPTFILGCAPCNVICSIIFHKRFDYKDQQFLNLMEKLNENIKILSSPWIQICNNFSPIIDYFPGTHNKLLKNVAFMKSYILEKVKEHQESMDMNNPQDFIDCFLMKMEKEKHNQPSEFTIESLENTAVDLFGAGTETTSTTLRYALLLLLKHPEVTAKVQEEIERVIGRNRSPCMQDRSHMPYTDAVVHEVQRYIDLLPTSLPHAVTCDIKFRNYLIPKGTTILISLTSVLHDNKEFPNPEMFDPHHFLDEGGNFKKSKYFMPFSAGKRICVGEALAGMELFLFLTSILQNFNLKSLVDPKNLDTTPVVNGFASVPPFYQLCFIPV
Sequence of Cytochrome P450 2C19 (P33261 whole entry): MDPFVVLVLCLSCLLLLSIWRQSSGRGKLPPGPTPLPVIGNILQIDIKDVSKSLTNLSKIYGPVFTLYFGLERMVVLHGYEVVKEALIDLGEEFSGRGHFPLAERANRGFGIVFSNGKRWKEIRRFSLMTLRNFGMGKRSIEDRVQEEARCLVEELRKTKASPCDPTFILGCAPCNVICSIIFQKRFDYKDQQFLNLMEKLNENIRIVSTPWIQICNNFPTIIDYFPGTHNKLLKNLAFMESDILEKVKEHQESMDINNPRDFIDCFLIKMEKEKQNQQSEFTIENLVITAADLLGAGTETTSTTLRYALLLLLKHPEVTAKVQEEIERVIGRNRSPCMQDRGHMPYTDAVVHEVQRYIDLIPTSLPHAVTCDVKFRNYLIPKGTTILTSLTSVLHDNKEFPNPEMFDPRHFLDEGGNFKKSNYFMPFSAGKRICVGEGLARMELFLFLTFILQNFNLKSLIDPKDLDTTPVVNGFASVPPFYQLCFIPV

On to `C[C@H](c1ccc(Cl)cc1Cl)n1nc(C#N)c2ncc(N3CC([C@H]4CCCN(CC(=O)O)C4)C3)nc21`, for which the IC50 in [1] came to 36 nM. In the case of `Cc1nn([C@H](C)c2ccc(Cl)cc2Cl)c2nc(N3CC([C@H]4CCCN(CCS(N)(=O)=O)C4)C3)cnc12`, the IC50 in series [1] came out at 84 nM. Still for that read-out and setting: for `C[C@H](c1ccc(Cl)cc1Cl)n1nc(C#N)c2ncc(N3CC([C@H]4CCCN(Cc5cnc[nH]5)C4)C3)nc21` the value was 21 nM.

With `CNC(=O)c1nn([C@H](C)c2ccc(Cl)cc2Cl)c2nc(N3CC([C@H]4CCCN(CCO)C4)C3)cnc12`, the IC50 in [1] worked out at 25 nM. Still for that read-out and setting: the value for `Cc1nn([C@H](C)c2ccc(Cl)cc2Cl)c2nc(N3CC(C4CCCN(CCS(N)(=O)=O)C4)C3)cnc12` (stereo partly drawn) was 121 nM; that for `C[C@H](c1ccc(Cl)cc1Cl)n1nc(C(=O)N(C)C)c2ncc(N3CC([C@H]4CCCN(CCO)C4)C3)nc21` was 9 nM; that for `C[C@H](c1ccc(Cl)cc1Cl)n1nc(C#N)c2ncc(N3CC([C@H]4CCCN(CC#N)C4)C3)nc21` was 1470 nM. Same read-out and setting: the value for `Cc1nn([C@H](C)c2ccc(Cl)cc2Cl)c2nc(N3CC([C@H]4CCCN(CCNC(=O)C(C)C)C4)C3)cnc12` was 18 nM. The same measure, in the same setting: the value for `Cc1nn([C@H](C)c2ccc(Cl)cc2Cl)c2nc(N3CC([C@H]4CCCN(CCCO)C4)C3)cnc12` was 37 nM.

As to `C[C@H](c1ccc(Cl)cc1Cl)n1nc(C(N)=O)c2ncc(N3CC([C@H]4CCCN(CCO)C4)C3)nc21`, in series [1], the IC50 was 8 nM. In addition, the remaining at 1 h, 1 µM in series [2] and in series [3] was 95% in each case. Further, the clearance in series [4] amounted to 191 mL/min/kg. In series [5], this compound yielded a bioavailability of 0%. In the case of `Cc1nn([C@H](C)c2ccc(Cl)cc2Cl)c2nc(N3CC([C@H]4CCCN(CCCC(=O)O)C4)C3)cnc12`, the IC50 in series [1] was 69 nM. Same read-out and setting: for `CCOC(=O)CN1CCCC(C2CN(c3cnc4c(C)nn([C@H](C)c5ccc(Cl)cc5Cl)c4n3)C2)C1` (stereo partly drawn) the value was 596 nM.

With `C[C@H](c1ccc(Cl)cc1Cl)n1nc(C#N)c2ncc(N3CC([C@H]4CCCN(CCC(F)(F)F)C4)C3)nc21`, the IC50 in series [1] came out at 370 nM. In the case of `Cc1nn([C@H](C)c2ccc(Cl)cc2Cl)c2nc(N3CC([C@H]4CCCN(CCNS(C)(=O)=O)C4)C3)cnc12`, the IC50 in series [1] came out at 29 nM. Besides, the remaining at 1 h, 1 µM came out at 53% in series [2] and 85% in series [3]. In [4], this compound came in with a clearance of 41.6 mL/min/kg. This compound returned a bioavailability in [5] of 11%. As for `Cc1nn([C@H](C)c2ccc(Cl)cc2Cl)c2nc(N3CC([C@@H]4CCCN(CCS(N)(=O)=O)C4)C3)cnc12`, the IC50 in [1] was 455 nM. The same measure, in the same setting: the value for `Cc1nn([C@H](C)c2ccc(Cl)cc2Cl)c2nc(N3CC([C@H]4CCCN(CCS(C)(=O)=O)C4)C3)cnc12` was 77 nM; that for `C[C@H](c1ccc(Cl)cc1Cl)n1nc(C#N)c2ncc(N3CC([C@H]4CCCN(CCC(=O)O)C4)C3)nc21` was 47 nM. In the case of `CC(=O)NCCN1CCC[C@H](C2CN(c3cnc4c(C)nn([C@H](C)c5ccc(Cl)cc5Cl)c4n3)C2)C1`, the IC50 in series [1] amounted to 6 nM. In addition, the remaining at 1 h, 1 µM was 68% in series [2] and 94% in [3]. In series [4], this compound registered a clearance of 11 mL/min/kg. Besides, the bioavailability in series [5] was found to be 13%.

In the case of `C[C@H](c1ccc(Cl)cc1Cl)n1nc(C#N)c2ncc(N3CC([C@H]4CCCN(CCC#N)C4)C3)nc21`, the IC50 in series [1] is 28 nM. On the same count and under the same terms, the value for `C[C@H](c1ccc(Cl)cc1Cl)n1nc(C(=O)O)c2ncc(N3CC([C@H]4CCCN(CCO)C4)C3)nc21` was greater than 5000 nM; that for `Cc1nn([C@H](C)c2ccc(Cl)cc2Cl)c2nc(N3CC(N4CCCCC4)C3)cnc12` was greater than 5000 nM. The same measure, in the same setting: for `CCN1CCC(C2CN(c3cnc4c(C)nn([C@H](C)c5ccc(Cl)cc5Cl)c4n3)C2)CC1` the value was greater than 5000 nM. The same measure, in the same setting: for `Cc1nn([C@H](C)c2ccc(Cl)cc2Cl)c2nc(N3CC([C@H]4CCCN(CCC(=O)O)C4)C3)cnc12` the value was 91 nM; for `COC(=O)NCCN1CCC[C@H](C2CN(c3cnc4c(C)nn([C@H](C)c5ccc(Cl)cc5Cl)c4n3)C2)C1`, 23 nM; for `Cc1nn([C@H](C)c2ccc(Cl)cc2Cl)c2nc(N3CC([C@H]4CCCN(CCCS(C)(=O)=O)C4)C3)cnc12`, 22 nM. `Cc1nn([C@H](C)c2ccc(Cl)cc2Cl)c2nc(N3CC([C@H]4CCCN(CCC(N)=O)C4)C3)cnc12`: the IC50 in [1] was found to be 42 nM. Take `Cc1nn([C@H](C)c2ccc(Cl)cc2Cl)c2nc(N3CC([C@H]4CCCN(CCNS(=O)(=O)C(C)C)C4)C3)cnc12`: in [1], the half-inhibitory concentration (IC50) came out at 31 nM.

In the case of `Cc1nn([C@H](C)c2ccc(Cl)cc2Cl)c2nc(N3CC([C@H]4CCCN(CCO)C4)C3)cnc12`, the IC50 in [1] is 24 nM; at Cytochrome P450 1A2, greater than 40000 nM; on Cytochrome P450 2C9 it was greater than 40000 nM; on Cytochrome P450 2C19 it was greater than 40000 nM; on Cytochrome P450 2D6, greater than 40000 nM; at Cytochrome P450 3A4, greater than 40000 nM. The remaining at 1 h, 1 µM worked out at 62% in [2] and 87% in series [3]. In [4], this compound came in with a clearance of 32.3 mL/min/kg. In [5], this compound showed a bioavailability of 61%. Besides, at CYP3A4, the IC50 shift is 2.6. Also, the Activity entry in the series with Cytochrome P450 is reported as “Not Active”.

For `Cc1nn([C@H](C)c2ccc(Cl)cc2Cl)c2nc(N3CC(CN(C)C)C3)cnc12`, the IC50 in series [1] came out at 1370 nM. The same measure, in the same setting: the value for `Cc1nn([C@H](C)c2ccc(Cl)cc2Cl)c2nc(N3CC([C@H]4CCCN(CCC(F)(F)F)C4)C3)cnc12` was 505 nM.
